Measurements taken from ChEMBL document CHEMBL1149056, “Bioactive annonaceous acetogenins from the bark of Xylopia aromatica” (J Nat Prod, 1994).
Values after ≈ are worked out from the molar mass of the structure shown.

Experiments:
A549 = assay: Cytotoxicity against human A549 cells after 7 days; assay type: functional; conditions: for EC50: Homo sapiens, A549, 168 h, read-out: ED50 (the source's name)
How it was run: (§1)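 Human solid tumor cell lines A-549 (lung carcinoma), MCF-7 (breast carcinoma) and HT-29 (colon adenocarcinoma) tested in seven-day cytotoxicity assays run at a cancer center cell culture laboratory, with adriamycin as positive control.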

[1] = Toxicity against brine shrimp larvae; assay type: organism-based; conditions: artemia, in vivo
MCF7 = assay: Cytotoxicity against human MCF7 cells after 7 days; assay type: functional; conditions: for EC50: Homo sapiens, MCF7, 168 h, read-out: ED50 (the source's name); how it was run: as §1
HT-29 = assay: Cytotoxicity against human HT-29 cells after 7 days; assay type: functional; conditions: for EC50: Homo sapiens, HT-29, 168 h, read-out: ED50 (the source's name); how it was run: as §1

Row | Structure (SMILES) | EC50 (A549) | LC50 [1] | EC50 (MCF7) | EC50 (HT-29) | ED50 (HT-29) | ED50 (A549) | ED50 (MCF7)
1 | CCCCCCCCCCCC[C@@H](O)[C@H]1CC[C@H]([C@H](O)CCCCCCC(O)CCC[C@@H](O)CC2=C[C@H](C)OC2=O)O1 (some centres undefined) [XYLOPIANIN] | 0.0426 µg/mL (≈ 0.0714 µM) | 0.33 µg/mL (≈ 0.553 µM) | 18.5 µg/mL (≈ 30.9 µM) | 6.63 µg/mL (≈ 11.1 µM) |  |  | 
2 | CCCCCCCCCCCCCC[C@@H](O)[C@H](O)CC[C@H](O)[C@@H]1CC[C@@H](CCCCC[C@@H](O)CC2=C[C@H](C)OC2=O)O1 [GIGANTETROCIN A] | 0.25 µg/mL (≈ 0.419 µM) | 1.4 µg/mL (≈ 2.35 µM) | 0.63 µg/mL (≈ 1.06 µM) |  | 4.1 ×10⁻⁵ ug/ml |  | 
3 | CCCCCCCCCCCC[C@@H](O)[C@H]1CC[C@H]([C@H](O)CCCC[C@H](O)CCCCC[C@@H](O)CC2=CC(C)OC2=O)O1 (some centres undefined) [ANNONACIN] |  | 0.23 µg/mL (≈ 0.385 µM) | 0.0024 µg/mL (≈ 0.00402 µM) |  | <1 ×10⁻⁷ ug/ml | <1 ×10⁻⁷ ug/ml | 
4 | CCCCCCCCCCCCCC[C@@H](O)[C@H]1CC[C@H]([C@H](O)CCCCC(O)CCCCC[C@@H](O)CC2=C[C@H](C)OC2=O)O1 (some centres undefined) [XYLOMATICIN] |  | 0.11 µg/mL (≈ 0.176 µM) |  | 0.304 µg/mL (≈ 0.486 µM) |  | 1.54 ×10⁻⁴ ug/ml | 1.47 ×10⁻⁶ ug/ml
5 | CCCCCCCCCCCCCC[C@@H](O)[C@H]1CC[C@H]([C@H](O)CCCCCCC(O)CCC[C@@H](O)CC2=C[C@H](C)OC2=O)O1 (some centres undefined) [XYLOPIACIN] |  | 0.49 µg/mL (≈ 0.784 µM) |  | 0.111 µg/mL (≈ 0.178 µM) |  | 1.36 ×10⁻⁶ ug/ml | 1.39 ×10⁻⁷ ug/ml
6 | CCCCCCCCCCCCCCC(O)C(O)CC[C@H](O)[C@H]1CC[C@H](CCCCC[C@@H](O)CC2=C[C@H](C)OC2=O)O1 (some centres undefined) [GIGANTETRONENIN] | 0.0047 µg/mL (≈ 0.00787 µM) |  | 0.603 µg/mL (≈ 1.01 µM) | 0.0537 µg/mL (≈ 0.09 µM) |  |  | 
7 | CCCCCCCCCCCC[C@H](O)[C@@H]1CC[C@@H]([C@@H](O)CCCCCCC(O)CCCCC[C@@H](O)CC2=C[C@H](C)OC2=O)O1 (some centres undefined) [ANNOMONTACIN] | 0.00772 µg/mL (≈ 0.0124 µM) |  | 0.165 µg/mL (≈ 0.264 µM) | 0.00258 µg/mL (≈ 0.00413 µM) |  |  | 
8 | COc1cccc2c1C(=O)c1c(O)c3c(c(O)c1C2=O)C[C@@](O)(C(=O)CO)C[C@@H]3O[C@H]1C[C@H](N)[C@H](O)[C@H](C)O1 [DOXORUBICIN] | 0.0011 µg/mL (≈ 0.00202 µM) |  | 0.0228 µg/mL (≈ 0.0419 µM) | 0.00279 µg/mL (≈ 0.00513 µM) |  |  | 
